Results reported in ChEMBL document CHEMBL1126042, “Reversible inhibitors of the gastric (H+/K+)-ATPase. 2. 1-Arylpyrrolo[3,2-c]quinolines: effect of the 4-substituent” (J Med Chem, 1992).

How the values were obtained:
Rattus norvegicus [1] = test: Percentage inhibition of rat gastric secretion following 10 uM/Kg i.v.
[2] = molecular target: T1, Potassium-transporting ATPase (Rattus norvegicus, UniProt P09626); test: Inhibition of rat isolated gastric (H(+)/K(+))-ATPase.; format: tissue-based, Stomach
Summary of the method: (§1)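 (H+/K+)-ATPase activity measured in lyophilized gastric vesicles; compounds dissolved in DMSO, then diluted into pH 7.0 buffer. IC50 given as mean ± range (n = 2) or as a single observed value (n = 1).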

[3] = molecular target: T2, Potassium-transporting ATPase (Rattus norvegicus) (UniProt P09626+P18598); test: The compound was evaluated for the inhibition of gastric (H(+)/K(+))-ATPase at 30 uM; settings: Stomach
Rattus norvegicus [4] = test: The compound was evaluated for the percentage inhibition of rat gastric secretion at a dose of 10 umol/kg on intravenous administration; d = Compound was too insoluble for intravenous administration; format: functional, organism-based; settings: Stomach
Rattus norvegicus [5] = test: The compound was evaluated for the percentage inhibition of rat gastric secretion at a dose of 10 umol/kg on intravenous administration; format: functional; settings: Stomach
[6] = molecular target: T2, Potassium-transporting ATPase (Rattus norvegicus); test: The compound was evaluated for the inhibition of gastric H+/K+ ATPase at 10 uM; format: tissue-based; settings: Stomach
Rattus norvegicus [7] = test: The compound was evaluated for the gastric antisecretory activity in the lumen-perfused rat on intravenous administration; format: functional; settings: Stomach
Canis familiaris [8] = test: The compound was evaluated for the gastric antisecretory activity in the Heidenhain pouch dog for a dose of 1 umol/kg on intravenous administration.; format: functional; settings: Canis lupus familiaris, Stomach
Summary of the method: (§2)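 Conscious Heidenhain pouch dogs dosed intravenously; inhibition of gastric acid secretion measured.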

[9] = molecular target: Potassium-transporting ATPase (Rattus norvegicus, UniProt P09626+P18598); test: The compound was evaluated for the inhibition of gastric (H(+)/K(+))-ATPase; Compound was insoluble; format: protein-complex assay, Stomach
Summary of the method: as §1

[10] = molecular target: T1, Potassium-transporting ATPase; test: The compound was evaluated for the inhibition of gastric H+/K+ ATPase; format: tissue-based, Stomach
Summary of the method: as §1

[11] = molecular target: T2, Potassium-transporting ATPase (Rattus norvegicus); test: The compound was evaluated for the inhibition of gastric H+/K+ ATPase at 100 uM; format: tissue-based; settings: Stomach
Canis familiaris [12] = test: The compound was evaluated for the gastric antisecretory activity in the Heidenhain pouch dog for a dose of 4 umol/kg on intravenous administration; format: functional; settings: Canis lupus familiaris, Stomach
Summary of the method: as §2

Canis familiaris [13] = test: The compound was evaluated for the gastric antisecretory activity in the Heidenhain pouch dog for a dose of 1 umol/kg on intravenous administration; format: functional; settings: Canis lupus familiaris, Stomach
Summary of the method: as §2

[14] = molecular target: T2, Potassium-transporting ATPase (Rattus norvegicus); test: The compound was evaluated for the inhibition of gastric (H(+)/K(+))-ATPase at 100 uM; format: protein-complex assay; settings: Stomach

T1 sequence (P09626 whole entry): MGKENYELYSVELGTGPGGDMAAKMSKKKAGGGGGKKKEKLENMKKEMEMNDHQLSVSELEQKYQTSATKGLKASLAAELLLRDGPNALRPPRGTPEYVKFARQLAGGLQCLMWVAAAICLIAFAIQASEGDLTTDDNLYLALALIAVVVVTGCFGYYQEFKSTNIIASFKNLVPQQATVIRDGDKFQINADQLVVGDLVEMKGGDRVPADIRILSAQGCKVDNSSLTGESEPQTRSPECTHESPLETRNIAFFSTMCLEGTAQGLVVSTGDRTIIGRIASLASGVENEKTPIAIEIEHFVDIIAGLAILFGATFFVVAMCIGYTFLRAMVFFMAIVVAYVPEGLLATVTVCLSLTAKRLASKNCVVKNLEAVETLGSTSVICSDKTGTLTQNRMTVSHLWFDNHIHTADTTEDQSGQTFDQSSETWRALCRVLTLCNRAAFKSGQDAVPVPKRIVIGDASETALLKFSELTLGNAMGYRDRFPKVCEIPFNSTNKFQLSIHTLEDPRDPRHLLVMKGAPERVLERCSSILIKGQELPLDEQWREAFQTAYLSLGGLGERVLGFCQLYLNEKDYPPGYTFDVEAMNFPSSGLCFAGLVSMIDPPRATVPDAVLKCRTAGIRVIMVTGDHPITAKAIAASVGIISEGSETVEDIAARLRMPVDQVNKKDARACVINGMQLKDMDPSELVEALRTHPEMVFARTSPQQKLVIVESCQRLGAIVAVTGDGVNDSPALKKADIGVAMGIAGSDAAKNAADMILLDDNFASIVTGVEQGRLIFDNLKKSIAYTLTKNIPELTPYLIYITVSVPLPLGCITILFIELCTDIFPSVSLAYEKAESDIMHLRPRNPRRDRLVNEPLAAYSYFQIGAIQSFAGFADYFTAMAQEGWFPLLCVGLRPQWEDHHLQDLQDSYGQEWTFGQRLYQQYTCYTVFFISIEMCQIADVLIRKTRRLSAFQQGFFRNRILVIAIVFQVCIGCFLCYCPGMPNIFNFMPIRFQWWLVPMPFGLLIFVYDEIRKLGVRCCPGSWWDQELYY
T1 sequence (P18598 whole entry, further chain): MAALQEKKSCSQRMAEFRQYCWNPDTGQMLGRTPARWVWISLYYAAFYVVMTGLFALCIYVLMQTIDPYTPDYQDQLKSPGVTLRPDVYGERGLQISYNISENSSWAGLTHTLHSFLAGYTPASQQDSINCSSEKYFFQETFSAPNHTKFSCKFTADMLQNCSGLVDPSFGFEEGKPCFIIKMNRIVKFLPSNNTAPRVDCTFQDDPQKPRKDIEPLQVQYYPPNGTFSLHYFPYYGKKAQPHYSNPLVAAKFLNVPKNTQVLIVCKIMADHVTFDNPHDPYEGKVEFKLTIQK
Chain of Potassium-transporting ATPase (Rattus norvegicus, UniProt P09626+P18598) (P09626 whole entry): as the sequence (P09626 whole entry) above
Chain of Potassium-transporting ATPase (Rattus norvegicus, UniProt P09626+P18598) (P18598 whole entry): as the sequence (P18598 whole entry, further chain) above

SMILES | IC50 [2] | Inhibition (Rattus norvegicus [1]) | other results
COc1ccccc1N1CCc2c(N)nc3c(OC)cccc3c21 | 440 nM | 20% | –
CNc1nc2c(OC)cccc2c2c1CCN2c1ccccc1C | 250 nM | 49% | –
COc1nc2c(C)cccc2c2c1CCN2c1ccccc1C | – | – | inhibition [3]: 0%; inhibition (Rattus norvegicus [4]): Too insoluble
Cc1ccccc1N1CCc2c(Cl)nc3c(C)cccc3c21 | – | – | inhibition in vivo at 10 µmol/kg (Rattus norvegicus [5]): 15%; inhibition [6]: 25%
Cc1ccccc1N1CCc2c(CO)nc3ccccc3c21 | 1230 nM | 33% | –
CCOC(=O)c1cc(Nc2ccccc2C)c2cccc(OC)c2n1 | 850 nM | – | ED50 (Rattus norvegicus [7]): 8.2 µmol/kg
COc1cccc2c3c(c(C(=O)Nc4ccccc4C)nc12)CCN3c1ccccc1C | – | – | IC50 [9]: Insoluble
COc1ccccc1N1CCc2c(Cl)nc3c(OC)cccc3c21 | – | – | IC50 [10]: 10700 nM; inhibition in vivo at 10 µmol/kg (Rattus norvegicus [5]): 19%
Cc1ccccc1-n1ccc2c(NCCCO)nc3c(C)cccc3c21 | 410 nM | 30% | –
Cc1ccccc1-n1ccc2c(NCCCCO)nc3c(C)cccc3c21 | 220 nM | 47% | –
COc1cccc2c1nc(C)c1ccn(-c3ccccc3C)c12 | 640 nM | 48% | ED50 (Rattus norvegicus [7]): 7.08 µmol/kg
Cc1ccccc1-n1ccc2c(Cl)nc3c(C)cccc3c21 | – | – | inhibition [11]: 30%; inhibition [6]: 2%
Cc1ccccc1N1CCc2cnc3c(C)cccc3c21 | 980 nM | 47% | ED50 (Rattus norvegicus [7]): 16.2 µmol/kg
CNc1nc2c(C)cccc2c2c1CCN2c1ccccc1C | 180 nM | 72% | inhibition in vivo at 4 µmol/kg (Canis familiaris [12]): 95%; ED50 (Rattus norvegicus [7]): 2.8 µmol/kg; inhibition in vivo at 1 µmol/kg (Canis familiaris [13]): 67%
Cc1ccccc1N1CCc2c1nc1c(C)cccc1c2Cl | – | – | inhibition [14]: 8%
COc1ccccc1N1CCc2c(O)nc3c(OC)cccc3c21 | – | – | inhibition (Rattus norvegicus [4]): Too insoluble
CSc1nc2c(C)cccc2c2c1CCN2c1ccccc1C | – | – | inhibition [3]: 0%; inhibition (Rattus norvegicus [4]): Too insoluble
COc1cccc2c3c(c(NCCO)nc12)CCN3c1ccccc1C | 280 nM | 67% | –

Second part, led by results:

IC50 [2] | SMILES | Inhibition (Rattus norvegicus [1]) | other results
290 nM | CNc1nc2c(C)cccc2c2c1ccn2-c1ccccc1C | 61% | –
1030 nM | Cc1ccccc1N1CCc2c(N(C)C)nc3c(C)cccc3c21 | 56% | ED50 (Rattus norvegicus [7]): 7.2 µmol/kg
1100 nM | Cc1ccccc1N1CCc2c1nc1c(C)cccc1c2Nc1ccccc1 | 0% | –
220 nM | Cc1ccccc1N1CCc2c(N)nc3c(C)cccc3c21 | 63% | ED50 (Rattus norvegicus [7]): 4.3 µmol/kg; inhibition in vivo at 1 µmol/kg (Canis familiaris [8]): 53%
1990 nM | Cc1ccccc1N1CCc2c(NC(N)=O)nc3c(C)cccc3c21 | – | inhibition (Rattus norvegicus [4]): Too insoluble
280 nM | CNc1nc2c(C)cccc2c2c1CCN2c1ccc(OC)cc1C | 67% | –
33400 nM | COc1ccccc1N1CCc2c1c1cccc(OC)c1[nH]c2=O | – | –
170 nM | Cc1ccccc1-n1ccc2c(NCCO)nc3c(C)cccc3c21 | 48% | –
1290 nM | COc1ccccc1N1CCc2cnc3c(OC)cccc3c21 | 31% | –
4970 nM | CNC(=O)Nc1nc2c(C)cccc2c2c1CCN2c1ccccc1C | – | inhibition (Rattus norvegicus [4]): Too insoluble
